Test results from ChEMBL document CHEMBL3612008, “Synthesis and anticancer effects evaluation of 1-alkyl-3-(6-(2-methoxy-3-sulfonylaminopyridin-5-yl)benzo[d]thiazol-2-yl)urea as anticancer agents with low toxicity” (Bioorg Med Chem, 2015).
pIC50: −log10 of the molar value.

Tests used:
MCF7 = assay: Antiproliferative activity against human MCF7 cells incubated for 72 hrs by MTT assay; assay type: functional, cell-based; conditions: MCF7, 72 h
How it was run: (§1)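 HCT-116, MCF-7 and U-87 MG grown in DMEM with 10% FBS, 37 °C, 5% CO2; 3000-5000 cells/well preincubated 24 h, then compounds at final 100, 10, 1, 0.1, 0.01 µM for 72 h.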

U-87 MG = assay: Antiproliferative activity against human U87MG cells incubated for 72 hrs by MTT assay; assay type: functional, cell-based, U-87MG ATCC; how it was run: as §1
A549 = assay: Antiproliferative activity against human A549 cells incubated for 72 hrs by MTT assay; assay type: functional, cell-based; conditions: A549, 72 h
How it was run: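 A549 in RPMI-1640 with 10% calf serum, 37 °C, 5% CO2; seeded 3000-5000 cells/well, 24 h before exposure to final 100, 10, 1, 0.1, 0.01 µM for 72 h. MTT (5 mg/ml in PBS) added, 4 h at 37 °C; formazan dissolved in DMSO, OD 570 nm. Three experiments in triplicate; IC50 from inhibition ratios.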

HCT-116 = assay: Antiproliferative activity against human HCT116 cells incubated for 72 hrs by MTT assay; assay type: functional, cell-based; conditions: HCT-116, 72 h; how it was run: as §1
[1] = Acute toxicity in mouse dosed orally once daily and observed for 7 days by up and down procedure; assay type: organism-based; conditions: in vivo, po
How it was run: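 Male mice, 20.1 ± 1.9 g. Compound dissolved in NMP, then diluted with PEG400 and water (NMP/PEG400/H2O 1:6:3 by volume), given by gavage at 20 ml/kg. Starting dose 10 mg/kg, single mouse per step; dose raised 1.5-fold when the animal behaved normally, continuing until a death occurred.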

Mus musculus = assay: Toxicity in mouse S180 cells transplanted mouse assessed as increase in body weight at 1 to 10 mg/kg, po dosed once daily for 8 days; assay type: organism-based, CCRF S-180; conditions: in vivo, 192 h
How it was run: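 S180 flank homograft mice (3×10^6 cells s.c., 8 per group) dosed orally once daily for 8 days at 1.0, 3.0 or 10.0 mg/kg in NMP/PEG400/H2O (1:6:3), solvent-only controls; body weights recorded daily and again at sacrifice on Day 9.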

[2] = molecular target: PI3-kinase subunit gamma/Phosphoinositide 3-kinase regulatory subunit 5 (Homo sapiens, UniProt P48736); assay: Inhibition of p110gamma/PIK3R5 (unknown origin) incubated for 40 mins by luciferase based ATP depletion assay; assay type: protein-complex assay
[3] = molecular target: PI3-kinase p110-alpha/p85-alpha (Homo sapiens, UniProt P42336); assay: Inhibition of p110alpha/p85alpha (unknown origin) incubated for 40 mins by luciferase based ATP depletion assay; assay type: protein-complex assay
CCRF S-180 [4] = assay: Anticancer activity against mouse S180 cells transplanted in mouse assessed as reduction in tumor weight at 1 mg/kg, po dosed once daily for 8 days; assay type: functional; conditions: CCRF S-180, po, 192 h
PI3K p110 beta/p85 alpha = PI3K p110 beta/p85 alpha (Homo sapiens, UniProt P42338); assay: Inhibition of p110beta/p85alpha (unknown origin) incubated for 40 mins by luciferase based ATP depletion assay; assay type: protein-complex assay
CCRF S-180 [5] = assay: Anticancer activity against mouse S180 cells transplanted in mouse assessed as reduction in tumor weight at 3 mg/kg, po dosed once daily for 8 days; assay type: functional; conditions: CCRF S-180, po, 192 h
mTORC1 = mTORC1 (Homo sapiens, UniProt P42345); assay: Inhibition of mTORC1 (unknown origin) incubated for 40 mins by luciferase based ATP depletion assay; assay type: protein-complex assay
[6] = molecular target: PI3-kinase p110-delta/p85-alpha (Homo sapiens, UniProt O00329); assay: Inhibition of p110delta/p85alpha (unknown origin) incubated for 40 mins by luciferase based ATP depletion assay; assay type: protein-complex assay
CCRF S-180 [7] = assay: Anticancer activity against mouse S180 cells transplanted in mouse assessed as reduction in tumor weight at 10 mg/kg, po dosed once daily for 8 days; assay type: functional; conditions: CCRF S-180, po, 192 h

Sequence of PI3K p110 beta/p85 alpha (P27986 whole entry): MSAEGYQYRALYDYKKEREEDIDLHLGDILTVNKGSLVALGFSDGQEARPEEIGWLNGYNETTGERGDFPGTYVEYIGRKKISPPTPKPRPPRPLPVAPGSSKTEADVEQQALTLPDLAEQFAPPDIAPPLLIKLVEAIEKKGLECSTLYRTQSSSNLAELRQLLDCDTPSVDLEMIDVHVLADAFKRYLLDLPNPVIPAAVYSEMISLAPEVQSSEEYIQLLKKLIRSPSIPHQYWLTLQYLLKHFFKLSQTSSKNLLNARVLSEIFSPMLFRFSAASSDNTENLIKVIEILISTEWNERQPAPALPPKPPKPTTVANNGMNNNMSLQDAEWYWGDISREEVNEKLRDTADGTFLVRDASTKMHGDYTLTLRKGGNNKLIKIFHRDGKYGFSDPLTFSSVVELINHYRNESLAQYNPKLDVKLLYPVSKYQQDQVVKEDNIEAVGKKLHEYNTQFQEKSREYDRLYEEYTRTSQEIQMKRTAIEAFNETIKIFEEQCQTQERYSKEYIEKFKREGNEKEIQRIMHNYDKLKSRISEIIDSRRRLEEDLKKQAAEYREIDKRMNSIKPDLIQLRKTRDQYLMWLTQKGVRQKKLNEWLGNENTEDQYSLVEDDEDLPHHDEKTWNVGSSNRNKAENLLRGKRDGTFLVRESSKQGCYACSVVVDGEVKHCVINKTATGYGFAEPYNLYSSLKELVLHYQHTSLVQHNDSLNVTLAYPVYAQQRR
Sequence of PI3K p110 beta/p85 alpha (P42338 whole entry): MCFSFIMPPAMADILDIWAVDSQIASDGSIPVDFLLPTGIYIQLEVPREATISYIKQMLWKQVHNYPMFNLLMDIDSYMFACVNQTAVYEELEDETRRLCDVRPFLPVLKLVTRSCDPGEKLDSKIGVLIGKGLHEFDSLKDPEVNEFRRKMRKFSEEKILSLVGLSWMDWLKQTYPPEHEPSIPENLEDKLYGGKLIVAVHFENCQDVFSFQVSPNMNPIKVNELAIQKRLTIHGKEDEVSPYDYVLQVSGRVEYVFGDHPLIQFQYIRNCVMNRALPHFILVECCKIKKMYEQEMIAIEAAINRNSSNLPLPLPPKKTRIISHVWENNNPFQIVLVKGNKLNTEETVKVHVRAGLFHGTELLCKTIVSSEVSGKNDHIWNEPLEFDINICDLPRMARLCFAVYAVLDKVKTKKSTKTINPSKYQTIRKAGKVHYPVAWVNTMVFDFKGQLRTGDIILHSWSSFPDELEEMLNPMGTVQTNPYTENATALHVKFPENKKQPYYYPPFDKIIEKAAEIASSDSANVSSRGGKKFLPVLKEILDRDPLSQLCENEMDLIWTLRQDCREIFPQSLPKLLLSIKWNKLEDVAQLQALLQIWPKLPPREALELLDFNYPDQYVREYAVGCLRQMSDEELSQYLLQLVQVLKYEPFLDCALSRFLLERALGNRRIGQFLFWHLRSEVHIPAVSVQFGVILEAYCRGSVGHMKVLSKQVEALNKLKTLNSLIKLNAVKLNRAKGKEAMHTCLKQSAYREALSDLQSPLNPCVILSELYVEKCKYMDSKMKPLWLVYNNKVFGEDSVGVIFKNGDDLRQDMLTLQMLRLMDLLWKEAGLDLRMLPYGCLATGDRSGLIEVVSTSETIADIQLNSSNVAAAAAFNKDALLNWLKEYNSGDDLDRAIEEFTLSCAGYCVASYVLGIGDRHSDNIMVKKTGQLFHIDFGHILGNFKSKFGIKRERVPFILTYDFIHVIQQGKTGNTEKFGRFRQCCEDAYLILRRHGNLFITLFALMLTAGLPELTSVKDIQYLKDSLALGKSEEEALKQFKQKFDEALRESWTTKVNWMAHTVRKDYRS
Sequence of PI3-kinase p110-alpha/p85-alpha (P27986 whole entry): as the sequence (P27986 whole entry) above
Sequence of PI3-kinase p110-alpha/p85-alpha (P42336 whole entry): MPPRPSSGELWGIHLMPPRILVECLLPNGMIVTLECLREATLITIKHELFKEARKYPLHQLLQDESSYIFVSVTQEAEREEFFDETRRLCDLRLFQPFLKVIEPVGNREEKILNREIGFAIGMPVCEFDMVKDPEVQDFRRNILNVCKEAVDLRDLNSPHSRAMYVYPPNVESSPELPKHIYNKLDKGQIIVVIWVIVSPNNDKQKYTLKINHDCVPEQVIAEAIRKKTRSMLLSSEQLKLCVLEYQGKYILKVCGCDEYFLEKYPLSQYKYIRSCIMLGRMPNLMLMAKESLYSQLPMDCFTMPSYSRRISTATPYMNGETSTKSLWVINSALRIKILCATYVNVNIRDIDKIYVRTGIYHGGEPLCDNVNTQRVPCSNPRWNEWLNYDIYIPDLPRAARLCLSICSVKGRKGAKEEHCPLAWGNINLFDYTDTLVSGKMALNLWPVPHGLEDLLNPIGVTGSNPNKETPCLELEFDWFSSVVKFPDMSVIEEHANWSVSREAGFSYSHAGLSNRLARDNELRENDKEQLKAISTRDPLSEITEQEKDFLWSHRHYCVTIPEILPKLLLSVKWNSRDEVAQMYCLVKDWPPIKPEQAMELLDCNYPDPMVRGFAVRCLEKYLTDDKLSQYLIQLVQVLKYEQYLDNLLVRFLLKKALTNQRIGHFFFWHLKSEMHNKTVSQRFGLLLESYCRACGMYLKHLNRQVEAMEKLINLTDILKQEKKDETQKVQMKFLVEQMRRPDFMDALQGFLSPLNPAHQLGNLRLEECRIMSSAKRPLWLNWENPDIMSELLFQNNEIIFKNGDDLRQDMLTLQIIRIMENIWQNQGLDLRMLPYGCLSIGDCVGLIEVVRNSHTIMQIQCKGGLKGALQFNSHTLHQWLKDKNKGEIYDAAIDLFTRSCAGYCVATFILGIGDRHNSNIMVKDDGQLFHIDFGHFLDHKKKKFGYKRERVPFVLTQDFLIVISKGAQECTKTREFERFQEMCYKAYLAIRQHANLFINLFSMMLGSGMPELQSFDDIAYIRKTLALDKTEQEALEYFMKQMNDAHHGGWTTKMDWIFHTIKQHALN
Sequence of PI3-kinase p110-delta/p85-alpha (P27986 whole entry): as the sequence (P27986 whole entry) above
Sequence of PI3-kinase p110-delta/p85-alpha (O00329 whole entry): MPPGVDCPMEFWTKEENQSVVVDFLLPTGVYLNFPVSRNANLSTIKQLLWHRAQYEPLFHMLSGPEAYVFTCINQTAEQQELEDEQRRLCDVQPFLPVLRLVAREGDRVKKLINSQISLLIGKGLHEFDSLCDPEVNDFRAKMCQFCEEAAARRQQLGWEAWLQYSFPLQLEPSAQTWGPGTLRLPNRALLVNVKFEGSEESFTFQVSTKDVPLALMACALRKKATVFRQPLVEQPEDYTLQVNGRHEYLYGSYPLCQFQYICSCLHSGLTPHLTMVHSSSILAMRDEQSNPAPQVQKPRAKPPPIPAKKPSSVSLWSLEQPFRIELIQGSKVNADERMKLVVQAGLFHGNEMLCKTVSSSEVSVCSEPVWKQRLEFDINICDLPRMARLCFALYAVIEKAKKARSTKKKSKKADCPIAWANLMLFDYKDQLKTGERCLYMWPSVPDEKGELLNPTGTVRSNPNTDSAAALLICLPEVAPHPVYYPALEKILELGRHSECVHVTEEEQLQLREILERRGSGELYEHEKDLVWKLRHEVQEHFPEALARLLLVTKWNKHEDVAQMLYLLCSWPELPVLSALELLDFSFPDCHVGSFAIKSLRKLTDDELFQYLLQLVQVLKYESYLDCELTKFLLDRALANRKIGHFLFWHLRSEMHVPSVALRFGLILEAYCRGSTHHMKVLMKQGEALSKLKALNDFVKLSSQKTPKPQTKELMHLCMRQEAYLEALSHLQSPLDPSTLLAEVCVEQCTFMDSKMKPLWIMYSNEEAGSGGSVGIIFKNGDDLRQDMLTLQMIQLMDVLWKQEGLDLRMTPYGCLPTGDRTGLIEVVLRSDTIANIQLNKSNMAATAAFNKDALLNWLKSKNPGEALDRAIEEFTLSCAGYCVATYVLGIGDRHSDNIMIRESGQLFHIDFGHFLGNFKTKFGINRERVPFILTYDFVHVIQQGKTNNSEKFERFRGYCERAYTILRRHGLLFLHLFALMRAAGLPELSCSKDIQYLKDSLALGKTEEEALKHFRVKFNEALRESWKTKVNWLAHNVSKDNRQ

| SMILES | pIC50 (MCF7) | pIC50 (U-87 MG) | pIC50 (A549) | pIC50 (HCT-116) | other results |
| --- | --- | --- | --- | --- | --- |
| CNC(=O)Nc1nc2ccc(-c3cnc(OC)c(NS(=O)(=O)c4ccc(F)cc4)c3)cc2s1 | 5.92 | 5.91 | 5.81 | 6.06 | LD50 at 168 h [1]: 40 mg/kg |
| CC(=O)Nc1nc2ccc(-c3cnc(Cl)c(NS(=O)(=O)c4ccc(F)cc4)c3)cc2s1 | 6.37 | 6.36 | 6.39 | 6.36 | LD50 at 168 h [1]: 20 mg/kg |
| O=S(=O)(Nc1cc(-c2ccc3nc(NC4CC4)sc3c2)cnc1Cl)c1ccc(F)cc1 |  |  |  | 5.24 |  |
| Cn1c(=O)n(-c2ccc(C(C)(C)C#N)cc2)c2c3cc(-c4cnc5ccccc5c4)ccc3ncc21 [DACTOLISIB] | 6.32 | 5.85 | 6.12 |  |  |
| COc1ncc(-c2ccc3nc(NC(=O)NCCN4CCOCC4)sc3c2)cc1C#N | 5.64 | 5.08 | 5.33 | 5.34 |  |
| CCN(CC)CCNC(=O)Nc1nc2ccc(-c3cnc(OC)c(NS(=O)(=O)c4ccc(F)cc4)c3)cc2s1 | 6.49 | 6.41 | 6.35 | 6.52 | LD50 at 168 h [1]: 320 mg/kg; Activity (Mus musculus): Non-toxic; pIC50 [2]: 7.96; pIC50 [3]: 7.89; inhibition in vivo at 1 mg/kg (CCRF S-180 [4]): 27.2%; pIC50 (PI3K p110 beta/p85 alpha): 7.05; inhibition in vivo at 3 mg/kg (CCRF S-180 [5]): 44.3%; pIC50 (mTORC1): 7.11; pIC50 [6]: 6.83; inhibition in vivo at 10 mg/kg (CCRF S-180 [7]): 56.2% |
| COc1ccc(-c2ccc3nc(NC(=O)NCCN4CCOCC4)sc3c2)cn1 | < 4.70 | 5.14 | 5.29 | < 4.70 |  |
| CCCNc1nc2ccc(-c3cnc(Cl)c(NS(=O)(=O)c4ccc(F)cc4)c3)cc2s1 |  |  |  | < 4.70 |  |
| O=C(Nc1nc2ccc(-c3cnc(Cl)c(NS(=O)(=O)c4ccc(F)cc4)c3)cc2s1)NC1CC1 | 5.96 | 5.76 | 5.99 | 5.76 |  |
| COc1ncc(-c2ccc3nc(NC4CC4)sc3c2)cc1NS(=O)(=O)c1ccc(F)cc1 | 6.35 | 5.82 | 5.88 | 5.81 |  |
| COc1ncc(-c2ccc3nc(NC(=O)NCCN4CCN(C)CC4)sc3c2)cc1NS(=O)(=O)c1ccc(F)cc1 | 6.33 | 6.36 | 6.26 | 6.27 | LD50 at 168 h [1]: 300 mg/kg |
| O=C(NCCN1CCOCC1)Nc1nc2ccc(-c3cnc(Cl)c(NS(=O)(=O)c4ccc(F)cc4)c3)cc2s1 | 6.02 | 5.62 | 5.17 | 5.53 |  |
| COc1ncc(-c2ccc3nc(NC(=O)NCCN4CCCC4)sc3c2)cc1NS(=O)(=O)c1ccc(F)cc1 | 6.39 | 6.44 | 6.52 | 6.51 | LD50 at 168 h [1]: 300 mg/kg |
| CCOC(=O)CNc1nc2ccc(-c3cnc(OC)c(NS(=O)(=O)c4ccc(F)cc4)c3)cc2s1 |  |  |  | < 4.70 |  |

Further lines, with some results ahead:

| pIC50 (MCF7) | pIC50 (U-87 MG) | pIC50 (A549) | pIC50 (HCT-116) | SMILES | other results |
| --- | --- | --- | --- | --- | --- |
| 5.92 | 6.28 | 6.05 | 6.33 | COc1ncc(-c2ccc3nc(NC(=O)NC4CC4)sc3c2)cc1NS(=O)(=O)c1ccc(F)cc1 |  |
| 6.30 | 5.99 | 6.33 | 6.62 | COc1ncc(-c2ccc3nc(NC(=O)NCCN(C)C)sc3c2)cc1NS(=O)(=O)c1ccc(F)cc1 |  |
| 5.74 | 5.78 | 5.72 | 6.19 | COc1ncc(-c2ccc3nc(NC(=O)NCCN4CCOCC4)sc3c2)cc1NS(=O)(=O)C1CC1 |  |
| 6.77 | 6.44 | 6.51 | 6.74 | CCN(CC)CCNC(=O)Nc1nc2ccc(-c3cnc(OC)c(NS(=O)(=O)c4ccc(C)cc4)c3)cc2s1 |  |
| 6.12 | 6.31 | 6.37 | 6.28 | COc1ncc(-c2ccc3nc(NC(=O)NCCN4CCOCC4)sc3c2)cc1NS(=O)(=O)c1ccc(F)cc1 |  |
| 6.35 | 6.12 | 6.48 | 6.21 | COc1ncc(-c2ccc3nc(NC(=O)NCCN4CCCCC4)sc3c2)cc1NS(=O)(=O)c1ccc(F)cc1 |  |
| 6.68 | 6.28 | 6.42 | 6.24 | COc1ncc(-c2ccc3nc(NC(=O)NCCN4CCOCC4)sc3c2)cc1NS(=O)(=O)c1ccc(C)cc1 |  |
| 6.19 | 5.98 | 6.28 | 6.27 | COc1ncc(-c2ccc3nc(NC(=O)NCCN4CCOCC4)sc3c2)cc1NS(=O)(=O)c1ccc(Cl)cc1 |  |
| 6.59 | 6.32 | 6.31 | 6.60 | COc1ncc(-c2ccc3nc(NC(=O)NCCN4CCOCC4)sc3n2)cc1NS(=O)(=O)c1ccc(F)cc1 |  |
| 6.15 | 5.86 | 5.28 | 6.04 | CCN(CC)CCNC(=O)Nc1nc2ccc(-c3cnc(Cl)c(NS(=O)(=O)c4ccc(F)cc4)c3)cc2s1 |  |
